{"data": "Published values of several laboratories", "sample": "plasma"}
{"Structure (SMILES)": "CC(C)n1c(C2CCNCC2)nc2c([N+](=O)[O-])c(Br)c(Br)cc21", "host": "human", "route": "oral", "dose": "25 mg", "notes": "patients", "Cmax": "8.77 ng/mL"}
{"Structure (SMILES)": "C=CC(=O)NC1CCN(c2ncc3ncnc(Nc4ccc(Oc5ccc6c(c5)ncn6C)c(C)c4)c3n2)CC1", "host": "male human", "route": "intravenous", "dose": "100 µg", "notes": "single dose, healthy volunteers", "Cmax": "0.583 nM"}
{"Structure (SMILES)": "COc1ccc2c(c1)CN(C(=O)CCN1CCC(Cc3ccccc3)CC1)CC[S@@+]2[O-]", "host": "male human", "route": "intravenous", "dose": "0.01 mg/kg", "notes": "healthy volunteers", "Cmax": "21.9 ng/mL"}
{"Structure (SMILES)": "COc1ccc(-c2c(Nc3ccccn3)[nH]c3c(C4=CCCCC4)c(-c4ccccc4)nn3c2=O)cc1", "host": "human", "route": "oral", "dose": "100 mg once daily", "notes": "multiple doses, patients", "Cmax": "3490 ng/mL"}
{"Structure (SMILES)": "CC(=O)N(C)[C@H]1CCN(C(=O)c2cnc3c(c2)C[C@](C)(c2ccc(F)cc2)N3)C1", "host": "male human", "route": "oral", "dose": "15 mg", "notes": "multiple doses, once daily, steady state", "Cmax": "333 nM"}
{"Structure (SMILES)": "Cc1cc(-c2nccc3c2ccn3CC(=O)Nc2ccc(-c3cnccn3)cn2)ccn1", "host": "human", "route": "oral", "dose": "7 mg", "notes": "single dose", "Cmax": "57.4 nM"}
{"Structure (SMILES)": "O=C(COc1ccc(Cl)cc1)NC12CC(c3nnc([C@H]4C[C@@H](OC(F)(F)F)C4)o3)(C1)C2", "host": "human", "route": "oral", "dose": "145 mg", "notes": "multiple doses, once daily, steady state, healthy volunteers", "Cmax": "9280 nM"}
{"Structure (SMILES)": "OC[C@H]1O[C@@H](c2cc(Cc3ccc(C4CC4)cc3)c(Cl)c3c2CCO3)[C@H](O)[C@@H](O)[C@@H]1O", "host": "human", "route": "oral", "dose": "0.3 mg", "notes": "single dose, fasted", "Cmax": "4.5 ng/mL"}
